ChEMBL document CHEMBL1125485, “Inhibitors of blood platelet cAMP phosphodiesterase. 2. Structure-activity relationships associated with 1,3-dihydro-2H-imidazo[4,5-b]quinolin-2-ones substituted with functionalized side chains” (J Med Chem, 1992)

Key:
Phosphodiesterase 3 = Phosphodiesterase 3 (Homo sapiens, UniProt Q14432+Q13370); assay: Inhibition of human platelet PDE by inhibiting cyclic Adenosine monophosphate (cAMP) hydrolysis
Oryctolagus cuniculus = species: Oryctolagus cuniculus; assay: Inhibition of platelet aggregation using collagen as activating agent in rabbit platelet rich plasma (PRP); assay type: functional
Procedure, shortened: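 Rabbit platelet-rich plasma, aggregation triggered by ADP or collagen after 3 min preincubation of PRP with drug. Single or duplicate determinations, reference agent included.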

[1] = target: cGMP-dependent 3',5'-cyclic phosphodiesterase (Homo sapiens, UniProt O00408); assay: Inhibition of human platelet PDE by inhibiting cyclic Guanosine monophosphate (cGMP) hydrolysis
Rattus norvegicus [2] = species: Rattus norvegicus; assay: Oral efficacy in rats using the ex vivo aggregatory protocol; assay type: functional
Procedure, shortened: (§1)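 Rats given compound orally, then ADP-induced platelet aggregation measured ex vivo.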

Rattus norvegicus [3] = assay: Percent inhibition of oral efficacy in rats using the ex vivo aggregatory protocol at 10 mg/kg; assay type: functional; procedure, shortened: as §1

Sequence of cGMP-dependent 3',5'-cyclic phosphodiesterase (O00408 whole entry): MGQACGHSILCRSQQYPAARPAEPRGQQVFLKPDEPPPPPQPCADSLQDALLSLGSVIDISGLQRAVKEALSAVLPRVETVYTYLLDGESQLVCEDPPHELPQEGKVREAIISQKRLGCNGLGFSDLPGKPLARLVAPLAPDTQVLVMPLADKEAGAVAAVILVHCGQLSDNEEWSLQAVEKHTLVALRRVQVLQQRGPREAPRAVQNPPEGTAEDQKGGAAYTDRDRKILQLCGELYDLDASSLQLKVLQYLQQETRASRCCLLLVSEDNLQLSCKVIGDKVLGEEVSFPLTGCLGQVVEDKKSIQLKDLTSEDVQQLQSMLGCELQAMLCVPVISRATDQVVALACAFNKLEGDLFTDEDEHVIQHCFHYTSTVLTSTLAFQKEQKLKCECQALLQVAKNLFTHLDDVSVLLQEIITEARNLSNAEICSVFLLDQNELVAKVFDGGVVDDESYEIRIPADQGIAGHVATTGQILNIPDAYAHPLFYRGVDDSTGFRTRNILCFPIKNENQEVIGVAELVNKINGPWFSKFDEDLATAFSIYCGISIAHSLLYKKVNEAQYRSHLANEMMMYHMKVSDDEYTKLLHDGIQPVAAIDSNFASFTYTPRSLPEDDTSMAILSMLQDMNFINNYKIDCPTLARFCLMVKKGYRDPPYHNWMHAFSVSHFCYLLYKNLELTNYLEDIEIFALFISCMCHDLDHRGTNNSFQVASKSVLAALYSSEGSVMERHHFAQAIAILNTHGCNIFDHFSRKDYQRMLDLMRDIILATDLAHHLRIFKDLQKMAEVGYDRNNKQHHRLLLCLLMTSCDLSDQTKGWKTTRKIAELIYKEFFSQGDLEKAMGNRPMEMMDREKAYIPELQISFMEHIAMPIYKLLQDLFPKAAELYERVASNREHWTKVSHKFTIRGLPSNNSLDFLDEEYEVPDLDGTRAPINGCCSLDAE

SMILES	IC50 (Phosphodiesterase 3) [nM]	EC50 (Oryctolagus cuniculus) [nM]	IC50 [1] [nM]	ED50 (Rattus norvegicus [2]) [mg/kg]	inhibition in vivo at 10 mg/kg (Rattus norvegicus [3]) [%]
O=C(O)CCCCc1ccc2[nH]c3nc(O)nc-3cc2c1	20	21000	10000	–	–
Cn1c(O)nc2nc3ccc(OCCCCC(=O)O)cc3cc21	80	> 100000	10000	–	–
OCC(O)COc1ccc2[nH]c3nc(O)nc-3cc2c1 (stereo not given)	20	64	–	–	–
CN(C(=O)CCCOc1ccc2nc3c(cc2c1)n(C)c(=O)n3C)C1CCCCC1	5000	13400	–	–	–
CC(=O)CCCOc1ccc2[nH]c3nc(O)nc-3cc2c1	80	70	–	–	–
CCOC(=O)CCc1ccc2[nH]c3nc(O)nc-3cc2c1	600	140	–	–	–
N#CCCCOc1ccc2[nH]c3nc(O)nc-3cc2c1	6	33	–	–	–
O=C(CCCOc1ccc2[nH]c3nc(O)nc-3cc2c1)NC1CCCC1	20	4	–	–	–
CN(C(=O)CCCCCOc1ccc2nc3[nH]c(=O)[nH]c3cc2c1)C1CCCCC1	3	6	7000	–	–
OCCOc1ccc2[nH]c3nc(O)nc-3cc2c1	20	4	> 100000	< 10	–
CCOC(=O)CCCOc1ccc2c(c1)CN1CC(=O)NC1=N2	70	–	–	–	–
O=c1[nH]c2cc3cc(OCCCS(=O)(=O)c4ccccc4)ccc3nc2[nH]1	2	50	> 100000	–	–
O=C(CCCCc1ccc2[nH]c3nc(O)nc-3cc2c1)N1CCCCC1	60	170	–	–	–
O=C(O)C1CCN(C(=O)CCCOc2ccc3[nH]c4nc(O)nc-4cc3c2)CC1	20	180	–	–	–
COC(=O)CCCCOc1ccc2[nH]c3nc(O)nc-3cc2c1	–	–	> 100000	–	–
CC(=O)OCCCCOc1ccc2[nH]c3nc(O)nc-3cc2c1	40	320	–	–	–
CCOC(=O)CN(C(=O)CCCOc1ccc2[nH]c3nc(O)nc-3cc2c1)C1CCCCC1	2	9	3000	–	–
CC(C)OC(=O)CCCOc1ccc2[nH]c3nc(O)nc-3cc2c1	300	21	–	> 10	24

SMILES	IC50 (Phosphodiesterase 3) [nM]	EC50 (Oryctolagus cuniculus) [nM]	IC50 [1] [nM]	ED50 (Rattus norvegicus [2]) [mg/kg]	inhibition in vivo at 10 mg/kg (Rattus norvegicus [3]) [%]
O=C(O)COc1ccc2[nH]c3nc(O)nc-3cc2c1	70	760	50000	< 10	61
O=C(O)CCCOc1ccc2c(c1)CN1CC(=O)NC1=N2	40	3460	–	–	–
CCOC(=O)COc1ccc2[nH]c3nc(O)nc-3cc2c1	–	7600	–	–	–
Oc1nc2cc3cc(OCCCCc4nnn[nH]4)ccc3[nH]c-2n1	10	1010	–	–	–
COC(=O)CCCCc1ccc2[nH]c3nc(O)nc-3cc2c1	900	270	–	> 10	29
COC(=O)CN(C(=O)CCCOc1ccc2[nH]c3nc(O)nc-3cc2c1)C1CCCCC1	0.5	2	5500	3	–
OCCCc1ccc2[nH]c3nc(O)nc-3cc2c1	60	410	–	–	–
O=C(CCCOc1ccc2nc3[nH]c(=O)[nH]c3cc2c1)NC1CCCCC1	–	7	> 100000	–	31
COC(=O)CCCOc1ccc2nc3[nH]c(=O)n(C)c3cc2c1	–	–	100000	–	–
COC(=O)CCCCCOc1ccc2nc3[nH]c(=O)[nH]c3cc2c1	60	27	> 100000	–	–
O=C(O)CCCCCOc1ccc2[nH]c3nc(O)nc-3cc2c1	4	950	7000	–	–
CN(C(=O)CCCOc1ccc2nc3nc(O)n(C)c3cc2c1)C1CCCCC1	200	40	8000	–	–
OCCCCOc1ccc2[nH]c3nc(O)nc-3cc2c1	6	33	20000	> 10	47
O=C(CCCOc1ccc2[nH]c3nc(O)nc-3cc2c1)N1CCCCC1	20	–	> 100000	< 10	57
CNC(=O)CCCOc1ccc2[nH]c3nc(O)nc-3cc2c1	7	830	–	< 10	57
Oc1nc2cc3cc(OCCCc4nnn[nH]4)ccc3[nH]c-2n1	3	1580	–	–	–
O=C(CCCOc1ccc2[nH]c3nc(O)nc-3cc2c1)NC12C[C@H]3C[C@@H](C1)C[C@@H](C2)C3	1	50	100000	4	–
